# Legend:
# Oryctolagus cuniculus [1] = species on record: Oryctolagus cuniculus; test: Vasoconstrictor effect at a concentration of 10e-9 M using partially depolarized isolated rings from rabbit.; format: functional
# Oryctolagus cuniculus [2] = species on record: Oryctolagus cuniculus; test: Vasoconstrictor effect at a concentration of 10e-6 M using partially depolarized isolated rings from rabbit.; format: functional
# Oryctolagus cuniculus [3] = species on record: Oryctolagus cuniculus; test: Vasoconstrictor effect at a concentration of 10e-7 M using partially depolarized isolated rings from rabbit.; format: functional
# Oryctolagus cuniculus [4] = species on record: Oryctolagus cuniculus; test: Vasoconstrictor effect at a concentration of 10e-6 M using nondepolarized isolated rings from rabbit.; format: functional
# Oryctolagus cuniculus [5] = species on record: Oryctolagus cuniculus; test: Vasoconstrictor effect at a concentration of 3 x 10e-9 M using partially depolarized isolated rings from rabbit.; format: functional
# Oryctolagus cuniculus [6] = species on record: Oryctolagus cuniculus; test: Vasoconstrictor effect at a concentration of 10e-8 M using partially depolarized isolated rings from rabbit.; format: functional
# Oryctolagus cuniculus [7] = species on record: Oryctolagus cuniculus; test: Vasoconstrictor effect at a concentration of 10e-7 M using nondepolarized isolated rings from rabbit.; format: functional
# Oryctolagus cuniculus [8] = species on record: Oryctolagus cuniculus; test: Vasoconstrictor effect at a concentration of 3 x 10e-8 M using partially depolarized isolated rings from rabbit.; format: functional
# Oryctolagus cuniculus [9] = species on record: Oryctolagus cuniculus; test: Vasoconstrictor effect at a concentration of 10e-8 M using nondepolarized isolated rings from rabbit.; format: functional
# Oryctolagus cuniculus [10] = species on record: Oryctolagus cuniculus; test: Vasoconstrictor effect at a concentration of 3 x 10e-8 M using nondepolarized isolated rings from rabbit.; format: functional
# Oryctolagus cuniculus [11] = species on record: Oryctolagus cuniculus; test: Vasoconstrictor effect at a concentration of 3 x 10e-9 M using nondepolarized isolated rings from rabbit.; format: functional
# Oryctolagus cuniculus [12] = species on record: Oryctolagus cuniculus; test: Vasoconstrictor effect at a concentration of 10e-9 M using nondepolarized isolated rings from rabbit.; format: functional
# Oryctolagus cuniculus [13] = species on record: Oryctolagus cuniculus; test: Vasoconstrictor effect at a concentration of 10e-7 M in presence of nondepolarized isolated rings from rabbits.; format: functional
# Oryctolagus cuniculus [14] = species on record: Oryctolagus cuniculus; test: Vasorelaxant effect at a concentration of 10e-4 M on rabbit aortic rings previously contracted with 1.0 uM Norepinephrine.; format: functional, Aorta; set-up: unit not given here
# How it was run: (§1)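 Rabbit aortic rings precontracted with 50 mM KCl or 1.0 μM norepinephrine, then exposed to increasing concentrations of test agent. Relaxation recorded at each concentration.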
# Oryctolagus cuniculus [15] = species on record: Oryctolagus cuniculus; test: Vasoconstrictor effect at a concentration of 10e-8 M in presence of partially depolarized isolated rings from rabbits.; format: functional
# Oryctolagus cuniculus [16] = species on record: Oryctolagus cuniculus; test: Vasorelaxant effect at a concentration of 10e-5 M on rabbit aortic rings previously contracted with 50 mM KCl.; format: functional, Aorta; set-up: unit not given here; how it was run: as §1
# Oryctolagus cuniculus [17] = species on record: Oryctolagus cuniculus; test: Vasorelaxant effect at a concentration of 10e-6 M on rabbit aortic rings previously contracted with 50 mM KCl.; format: functional, Aorta; set-up: unit not given here; how it was run: as §1
# Oryctolagus cuniculus [18] = species on record: Oryctolagus cuniculus; test: Vasoconstrictor effect at a concentration of 10e-5 M in presence of nondepolarized isolated rings from rabbits.; format: functional
# Oryctolagus cuniculus [19] = species on record: Oryctolagus cuniculus; test: Vasoconstrictor effect at a concentration of 10e-5 M in presence of partially depolarized isolated rings from rabbits.; format: functional
# Oryctolagus cuniculus [20] = species on record: Oryctolagus cuniculus; test: Vasoconstrictor effect at a concentration of 10e-7 M in presence of partially depolarized isolated rings from rabbits.; format: functional
# Oryctolagus cuniculus [21] = species on record: Oryctolagus cuniculus; test: Vasoconstrictor effect at a concentration of 10e-8 M in presence of nondepolarized isolated rings from rabbits.; format: functional
# Oryctolagus cuniculus [22] = species on record: Oryctolagus cuniculus; test: Vasoconstrictor effect at a concentration of 10e-6 M in presence of partially depolarized isolated rings from rabbits.; format: functional
# Rattus norvegicus [23] = species on record: Rattus norvegicus; test: Cardiovascular activity in isolated rat heart, concentration producing 25% increase in CF (cardiac flow).; format: functional
# How it was run: (§2)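 Isolated Langendorff-perfused rat heart. Coronary flow (CF), LV +dP/dtmax and heart rate recorded during exposure to test agent. Value is the concentration giving a 25% rise in CF or in LV +dP/dtmax, mean ± SE. At least two hearts per compound.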
# Oryctolagus cuniculus [24] = species on record: Oryctolagus cuniculus; test: Vasorelaxant effect at a concentration of 10e-7 M on rabbit aortic rings previously contracted with 50 mM KCl.; format: functional, Aorta; set-up: unit not given here; how it was run: as §1
# Oryctolagus cuniculus [25] = species on record: Oryctolagus cuniculus; test: Vasorelaxant effect at a concentration of 10e-8 M on rabbit aortic rings previously contracted with 50 mM KCl.; format: functional, Aorta; how it was run: as §1
# [26] = target: Voltage-gated L-type calcium channel (Rattus norvegicus, UniProt P22002+Q02485+P27732); test: Affinity to bind dihydropyridine receptor (DHP receptor) by inhibiting the radioligand [3H]nitrendipine; format: protein assay
# How it was run: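 [3H]nitrendipine displacement, rat brain cortical membranes. Each compound first screened at 1000 nM; if inhibition exceeded 40%, a four- to seven-point curve with unlabeled compound was run. IC50 generally mean of two experiments, each in triplicate. ">1000 nM" means under 40% inhibition of control binding at 1000 nM.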
# Oryctolagus cuniculus [27] = species on record: Oryctolagus cuniculus; test: Vasoconstrictor effect at a concentration of 10e-4 M in presence of nondepolarized isolated rings from rabbits.; format: functional
# Oryctolagus cuniculus [28] = species on record: Oryctolagus cuniculus; test: Vasorelaxant effect at a concentration of 10e-9 M on rabbit aortic rings previously contracted with 1.0 uM Norepinephrine.; format: functional, Aorta; how it was run: as §1
# Oryctolagus cuniculus [29] = species on record: Oryctolagus cuniculus; test: Vasoconstrictor effect at a concentration of 10e-4 M in presence of partially depolarized isolated rings from rabbits.; format: functional
# Oryctolagus cuniculus [30] = species on record: Oryctolagus cuniculus; test: Vasoconstrictor effect at a concentration of 10e-9 M in presence of partially depolarized isolated rings from rabbits.; format: functional
# Oryctolagus cuniculus [31] = species on record: Oryctolagus cuniculus; test: Vasorelaxant effect at a concentration of 10e-9 M on rabbit aortic rings previously contracted with 50 mM KCl.; format: functional, Aorta; how it was run: as §1
# Oryctolagus cuniculus [32] = species on record: Oryctolagus cuniculus; test: Vasorelaxant effect at a concentration of 10e-6 M on rabbit aortic rings previously contracted with 1.0 uM Norepinephrine.; format: functional, Aorta; set-up: unit not given here; how it was run: as §1
# Rattus norvegicus [33] = species on record: Rattus norvegicus; test: Compound was tested for its effect on coronary vasodilator in isolated rat hearts.; format: functional
# How it was run: (§3)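 Coronary vasodilation and ventricular contractility measured in isolated Langendorff-perfused rat hearts. EC25 (concentration raising the parameter by 25%) given as mean ± SEM of four to six hearts.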
# Oryctolagus cuniculus [34] = species on record: Oryctolagus cuniculus; test: Vasorelaxant effect at a concentration of 10e-4 M on rabbit aortic rings previously contracted with 50 mM KCl.; format: functional, Aorta; set-up: unit not given here; how it was run: as §1
# Oryctolagus cuniculus [35] = species on record: Oryctolagus cuniculus; test: Vasorelaxant effect at a concentration of 10e-5 M on rabbit aortic rings previously contracted with 1.0 uM Norepinephrine.; format: functional, Aorta; set-up: unit not given here; how it was run: as §1
# Rattus norvegicus [36] = species on record: Rattus norvegicus; test: Compound was tested for its effect on ventricular contractility in isolated rat hearts.; format: functional, Cardiac ventricle; how it was run: as §3
# Oryctolagus cuniculus [37] = species on record: Oryctolagus cuniculus; test: Vasorelaxant effect at a concentration of 10e-8 M on rabbit aortic rings previously contracted with 1.0 uM Norepinephrine.; format: functional, Aorta; how it was run: as §1
# Rattus norvegicus [38] = species on record: Rattus norvegicus; test: Cardiovascular activity in isolated rat heart, concentration producing 25% increase in LV + dP/dtmax.; format: functional; how it was run: as §2
# Oryctolagus cuniculus [39] = species on record: Oryctolagus cuniculus; test: Vasoconstrictor effect at a concentration of 10e-9 M in presence of nondepolarized isolated rings from rabbits.; format: functional
# Oryctolagus cuniculus [40] = species on record: Oryctolagus cuniculus; test: Vasorelaxant effect at a concentration of 10e-7 M on rabbit aortic rings previously contracted with 1.0 uM Norepinephrine.; format: functional, Aorta; set-up: unit not given here; how it was run: as §1
# Oryctolagus cuniculus [41] = species on record: Oryctolagus cuniculus; test: Vasoconstrictor effect at a concentration of 10e-5 M using partially depolarized isolated rings from rabbit.; format: functional
# Oryctolagus cuniculus [42] = species on record: Oryctolagus cuniculus; test: Vasoconstrictor effect at a concentration of 10e-5 M using nondepolarized isolated rings from rabbit.; format: functional
# Oryctolagus cuniculus [43] = species on record: Oryctolagus cuniculus; test: Vasorelaxant effect at a concentration of 10e-10 M on rabbit aortic rings previously contracted with 50 mM KCl.; format: functional, Aorta
# How it was run: (§4)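 They were then exposed to increasing concentrations of the test agent, and relaxation of the precontraction was recorded as calcium channel blocking activity.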
# Oryctolagus cuniculus [44] = species on record: Oryctolagus cuniculus; test: Vasorelaxant effect at a concentration of 10e-10 M on rabbit aortic rings previously contracted with 1.0 uM Norepinephrine.; format: functional, Aorta; how it was run: as §4
# Rattus norvegicus [45] = species on record: Rattus norvegicus; test: Compound was tested for its effect on ventricular cantractility in isolated rat hearts.; format: functional, Cardiac ventricle; how it was run: as §3
SMILES,Vasoconstriction effect (Oryctolagus cuniculus [1]),Vasoconstriction effect (Oryctolagus cuniculus [2]),Vasoconstriction effect (Oryctolagus cuniculus [3]),Vasoconstriction effect (Oryctolagus cuniculus [4]),Vasoconstriction effect (Oryctolagus cuniculus [5]),Vasoconstriction effect (Oryctolagus cuniculus [6]),Vasoconstriction effect (Oryctolagus cuniculus [7]),Vasoconstriction effect (Oryctolagus cuniculus [8]),Vasoconstriction effect (Oryctolagus cuniculus [9]),Vasoconstriction effect (Oryctolagus cuniculus [10]),Vasoconstriction effect (Oryctolagus cuniculus [11]),Vasoconstriction effect (Oryctolagus cuniculus [12]),Vasorelaxant effect (Oryctolagus cuniculus [16]),Vasorelaxant effect (Oryctolagus cuniculus [17]),Vasorelaxant effect (Oryctolagus cuniculus [24]),Vasorelaxant effect (Oryctolagus cuniculus [25]),IC50 [26],Vasorelaxant effect (Oryctolagus cuniculus [28]),Vasorelaxant effect (Oryctolagus cuniculus [31]),Vasorelaxant effect (Oryctolagus cuniculus [32]),further results
COC(=O)C1=C(C)NC(C)=C([N+](=O)[O-])C1c1ccccc1C(F)(F)F (centres undefined),3.2,93.2,82.1,15.9,10.2,32.4,10,59.2,0,1.5,0,0,,,,,,,,,
CCOC(=O)C1=C(CS(=O)(=O)c2ccncc2)NC(C)=C(C#N)C1c1ccccc1C(F)(F)F (stereo in doubt; 54),,,,,,,,,,,,,53.8,6.2,-9.1,-8.6,271 nM,-0.9,-4.8,-2.3,Vasoconstriction effect (Oryctolagus cuniculus [13]): 0; Vasorelaxant effect (Oryctolagus cuniculus [14]): 4.2; Vasoconstriction effect (Oryctolagus cuniculus [15]): 4.5; Vasoconstriction effect (Oryctolagus cuniculus [18]): 0; Vasoconstriction effect (Oryctolagus cuniculus [19]): 0; Vasoconstriction effect (Oryctolagus cuniculus [20]): 5; Vasoconstriction effect (Oryctolagus cuniculus [21]): 0; Vasoconstriction effect (Oryctolagus cuniculus [22]): 2.4; EC25 (Rattus norvegicus [23]): 290 nM; Vasoconstriction effect (Oryctolagus cuniculus [27]): 0; Vasoconstriction effect (Oryctolagus cuniculus [29]): 0; Vasoconstriction effect (Oryctolagus cuniculus [30]): 3.3; EC25 (Rattus norvegicus [33]): 284 nM; Vasorelaxant effect (Oryctolagus cuniculus [34]): 88.9; Vasorelaxant effect (Oryctolagus cuniculus [35]): 0.7; EC25 (Rattus norvegicus [36]): 535 nM; Vasorelaxant effect (Oryctolagus cuniculus [37]): -1.4; EC25 (Rattus norvegicus [38]): 470 nM; Vasoconstriction effect (Oryctolagus cuniculus [39]): 0; Vasorelaxant effect (Oryctolagus cuniculus [40]): -1.8
NC[C@H](O)c1ccc(O)c(O)c1 [NOREPINEPHRINE],7.8,106.3,84.4,112.6,18.2,46.2,80.2,63.4,22.2,49.1,0,0,,,,,,,,,Vasoconstriction effect (Oryctolagus cuniculus [41]): 137.2; Vasoconstriction effect (Oryctolagus cuniculus [42]): 151.3
COC(=O)C1=C(C)NC(C)=C(C(=O)OC)C1c1ccccc1[N+](=O)[O-] [NIFEDIPINE],,,,,,,,,,,,,92.6,89.4,65.8,24.7,,-1.2,-1.7,3.5,Vasorelaxant effect (Oryctolagus cuniculus [35]): 6.1; Vasorelaxant effect (Oryctolagus cuniculus [43]): -3.1; Vasorelaxant effect (Oryctolagus cuniculus [37]): -1.1; Vasorelaxant effect (Oryctolagus cuniculus [44]): -1; Vasorelaxant effect (Oryctolagus cuniculus [40]): 1
CCOC(=O)C1=C(CS(=O)(=O)c2ccncc2)NC(C)=C(C#N)C1c1ccccc1C(F)(F)F (stereo in doubt; 54A),,,,,,,,,,,,,,,,,152 nM,,,,EC25 (Rattus norvegicus [33]): 128 nM; EC25 (Rattus norvegicus [45]): 701 nM
